Bioassay records from PubChem BioAssay.
EP2 mod = EP2 receptor (human) modulation | P43116 | EP2-expressing cells, cAMP HTRF FRET, PGE2 co-stimulation | induction, % at 25 µM | 260,000 tested, 0.83% active;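 active = compounds whose cAMP rise, as percent of the full-agonist control response, exceeds 60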;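 note: rat C6 glioma line stably carrying human EP2 under a CMV promoter; the protocol text gives 20 µM as final concentration; 100% = response of wells given 1 µM PGE2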
Target sequence (P43116 whole entry, looked up): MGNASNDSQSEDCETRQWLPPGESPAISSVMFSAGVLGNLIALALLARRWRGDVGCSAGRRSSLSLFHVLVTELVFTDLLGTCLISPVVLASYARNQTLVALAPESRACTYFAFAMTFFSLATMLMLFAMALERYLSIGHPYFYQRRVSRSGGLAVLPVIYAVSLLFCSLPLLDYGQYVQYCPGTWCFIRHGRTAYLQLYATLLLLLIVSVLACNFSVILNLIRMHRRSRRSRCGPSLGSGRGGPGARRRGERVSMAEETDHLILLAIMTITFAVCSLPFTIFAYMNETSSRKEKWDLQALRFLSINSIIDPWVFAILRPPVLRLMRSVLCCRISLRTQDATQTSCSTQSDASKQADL
NPY-Y1 antag = NPY-Y1 (human) receptor antagonism | AID 1040 | HEK293-CNG Y1 cells, membrane potential fluorescence; NPY at EC95, then isoproterenol | P25929 | 200,000 tested, 1% active | inhibition, % at 3.6 µM;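 active = inhibition above the campaign mean inhibition of all tested compounds plus 3 SD, cut at about 20% in these data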;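 note: 0% = DMSO wells given NPY plus isoproterenol and 100% = isoproterenol alone without NPY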
Target sequence (P25929 whole entry, looked up): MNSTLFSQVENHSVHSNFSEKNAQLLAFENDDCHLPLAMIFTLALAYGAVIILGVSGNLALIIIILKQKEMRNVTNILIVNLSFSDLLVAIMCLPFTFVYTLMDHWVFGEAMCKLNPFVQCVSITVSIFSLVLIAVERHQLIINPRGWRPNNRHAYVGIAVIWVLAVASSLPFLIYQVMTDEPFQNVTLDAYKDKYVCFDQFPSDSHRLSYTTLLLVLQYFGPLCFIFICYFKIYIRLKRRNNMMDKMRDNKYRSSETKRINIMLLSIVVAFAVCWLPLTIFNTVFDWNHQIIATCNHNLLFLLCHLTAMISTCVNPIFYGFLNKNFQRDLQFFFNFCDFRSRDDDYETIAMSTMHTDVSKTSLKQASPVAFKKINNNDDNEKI
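Assay system: HEK293 cells with Y1 receptor plus CNG channel | Probe or stimulus: NPY (25 nM), isoproterenol (1 µM), Ro 20-1724 (25 µM) | Timing: Compound incubation 1 h at room temperature, readout 45 min post-stimulation | Measured by: Membrane-potential fluorescent dye readout | Benchmarks: High control isoproterenol alone, low control NPY with isoproterenol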
EP2 antag = inhibitors of human EP2 prostaglandin E2 receptor | P43116 | C6 glioma cells expressing human EP2, cAMP TR-FRET; cells stimulated with saturating PGE2 | inhibition, % at 25 µM | 260,000 tested, 0.52% active | AID 1422;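 active = percent inhibition above 40 after rounding to a whole number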;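 note: rat C6 glioma host cells with rolipram phosphodiesterase inhibitor present; the protocol text gives 20 µM as final concentration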
NPY-Y2 antag = blocks the human neuropeptide Y Y2 receptor; inhibition, % at 2.7 µM; 140,000 tested, 0.99% active; NPY-Y2 expressing cells, antagonist mode; P49146;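 note: 0% = vehicle with agonist challenge and 100% = reference antagonist with challenge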
NPY1 pot ag = potentiators or agonists of human neuropeptide Y receptor Y1; AID 1304; activation, % at 3.6 µM; 220,000 tested, 0.37% active; NPY-Y1 expressing cells, potentiator/agonist activation; in the data active = activation above about 33%, passing the limit was not always enough;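 note: cells stimulated with NPY at EC10 then isoproterenol at EC100; 0% = low agonist plus stimulus and 100% = saturating agonist plus stimulus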
NPY-Y2 PAM-ag = potentiates or activates human NPY-Y2 receptor; 220,000 tested, 0.45% active; cells expressing NPY-Y2, potentiator/agonist read-out; AID 1359; activation, % at 3.6 µM; P49146; in the data active = activation above about 27%;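 note: cells stimulated with NPY near EC25 plus isoproterenol at EC100; 0% = vehicle plus submaximal agonist and 100% = vehicle plus saturating agonist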
NPY1 antag conf = confirmation of human neuropeptide Y receptor Y1 antagonists | HEK293-CNG NPY-Y1, membrane potential fluorescence, cAMP; NPY challenge against isoproterenol-raised cAMP | shares compounds with NPY-Y1 antag | inhibition, % at 3.6 µM | AID 1254 | 1,200 tested, 21% active; in the data active = inhibition above about 20%;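 note: 0% = vehicle with agonist plus stimulus and 100% = stimulus alone without agonist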
NPY2 antag ctr = antagonizes human NPY-Y2, counter-screen to NPY-Y1 antagonists; inhibition, % at 3.6 µM; HEK293 NPY-Y2 CNG membrane potential fluorescence, antagonism; cells given NPY, then isoproterenol; shares compounds with NPY-Y1 antag; 1,200 tested, 28% active; AID 1255;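 note: 0% = DMSO with agonist challenge and 100% = reference antagonist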
Numbers without * were called inactive; nt = no result given. Rows were chosen to be rich in hits. Some 2.8% of all compounds tested hit in one or more screens of this group. Cut-off read from the data, not from the text of the source, unless noted: active = inhibition above about 17%; inactive = the rest.

SMILES	EP2 mod	NPY-Y1 antag	EP2 antag	NPY-Y2 antag	NPY1 pot ag	NPY-Y2 PAM-ag	NPY1 antag conf	NPY2 antag ctr
O=S(=O)(NCc1ccncc1)c1cccc2ccccc12	-44.5	nt	4.2	nt	nt	nt	nt	nt
Fc1ccccc1C1c2[nH]c3ccccc3c2CCN1Cc1cccn1-c1ncccn1 (stereo not drawn)	17.3	29.2*	3.4	nt	-20.6	-48.8	8.3	14.1
CCOC(=O)Cc1nnc(NC(=O)CSc2nnc3c4ccccc4n(C(C)C)c3n2)s1	15.7	4.1	9.8	4.5	-19.4	-10.8	nt	nt
Cc1cc(C)c(C#N)c(SCc2[nH]nc3c2C(c2ccc(F)cc2)C(C#N)=C(N)O3)n1 (stereo not drawn)	11.7	41.9*	17.4	11.3	-41.2	-14.5	56.8*	40.8*
CC(C)N1C(=O)C(Cc2nc3ccccc3c(=O)n2-c2ccccc2)c2ccccc21 (stereo not drawn)	4.0	22.1*	16.1	2.0	-56.8	-30.4	14.5	18.0*
N#Cc1nc(-c2ccc(Cl)cc2)oc1NCc1ccco1	-31.7	2.9	13.7	2.2	11.2	11.1	nt	nt
COC(=O)c1c(NC(C)=O)sc(C(=O)Nc2cccc(Cl)c2C)c1C	14.0	nt	12.0	nt	nt	nt	nt	nt
CCC(Sc1nc2ccccc2[nH]1)C(=O)Nc1cc(C)on1 (stereo not drawn)	24.9	-1.7	15.0	3.2	-30.2	-7.0	nt	nt
O=C(CSc1ncn(-c2ccccc2)n1)Nc1ccc2c(c1)OCO2	7.6	11.3	11.2	11.4	0.3	-7.8	nt	nt
Cc1ccc(Cc2cnc(NC(=O)/C(C#N)=C/c3ccc(-c4ccccc4[N+](=O)[O-])o3)s2)cc1	-15.2	27.4*	nt	15.4	-23.6	-18.5	50.0*	46.3*
O=C(CSc1nnc(COc2ccccc2)n1Cc1ccco1)c1ccc(F)cc1	32.2	20.2*	0.5	16.5	-19.8	-19.7	4.0	6.6
Cc1[nH]n(-c2ccccc2)c(=O)c1/C=N/O	-5.2	57.6*	9.8	4.7	6.0	-15.2	1.2	2.8
COc1ccc(C(=O)Nc2nc3ccc(NC(C)=O)cc3s2)cc1Cl	-2.7	nt	13.0	nt	nt	nt	nt	nt
CCOc1ccccc1NC(=O)NC1(C(=O)N2CCN(CC)CC2)CCCCC1	-4.3	nt	5.8	nt	nt	nt	nt	nt
Cc1nc(-c2cc(C#N)c(=O)[nH]c2C)cs1	11.1	nt	12.5	nt	-4.9	-13.6	nt	nt
C/C=C(/C)C(=O)OC(C)(C)[C@@H]1Cc2c(ccc3ccc(=O)oc23)O1	39.1	3.5	12.6	3.4	-7.7	15.4	nt	nt
CS(=O)(=O)N1CCSC1c1cccc(Cl)c1 (stereo not drawn)	11.1	nt	7.8	nt	nt	nt	nt	nt
CN(C[C@H](Cc1ccccc1)N(C[C@H](Cc1ccccc1)N(CCc1cc(C(F)(F)F)cc(C(F)(F)F)c1)N=O)N=O)N=O	-15.2	21.8*	0.1	nt	-12.2	-13.5	18.6	8.3
O=C1c2cccc3c([N+](=O)[O-])ccc(c23)C(=O)N1CCc1ccccn1	-24.0	nt	9.9	nt	8.7	-30.9	nt	nt
CCN1CCN(C(=O)CN(c2ccc(OC)cc2)S(=O)(=O)c2ccccc2)CC1	-2.2	nt	11.8	nt	nt	nt	nt	nt
O=C(O)c1cc(-c2ccccc2)n(-c2ccccc2)n1	27.6	23.8*	4.2	11.4	-19.7	-11.2	5.4	9.6
CCc1nc(SCC(=O)c2ccc3c(c2)OCCO3)c2ccccc2n1	-50.0	8.5	14.0	6.5	-12.8	3.5	nt	nt
Cc1ccccc1-n1c(C)cc(/C=C2/C(=N)N3C(c4ccccc4)=CSC3=NC2=O)c1C	6.4	-2.4	7.5	0.9	-12.7	-4.5	nt	nt
Cc1ccc(C(C)C)c(OCc2n[nH]c(=S)o2)c1	16.1	22.8*	6.8	nt	-8.6	-23.4	6.0	9.5
CCNC(=O)OCc1cn(-c2ccccc2)nn1	-3.1	-1.0	4.3	nt	0.6	1.9	nt	nt
SMILES	EP2 mod	NPY-Y1 antag	EP2 antag	NPY-Y2 antag	NPY1 pot ag	NPY-Y2 PAM-ag	NPY1 antag conf	NPY2 antag ctr
Cc1cc2ncn(-c3ncnc4scc(-c5ccccc5)c34)c2cc1C	12.1	31.1*	nt	14.7	-24.7	-13.1	18.2	12.8
COC(=O)c1ccccc1NC(=O)c1cc(OC)cc(OC)c1	47.3	21.1*	12.3	3.8	-27.9	-7.4	9.2	11.7
O=C(COC(=O)CCc1c[nH]c2ccccc12)Nc1cc([N+](=O)[O-])ccc1Cl	-46.9	27.3*	6.9	7.6	-23.8	-2.7	9.0	8.4
C=CCn1c(SCC(=O)Nc2ccc(OCC)cc2)nc2ccccc2c1=O	12.6	nt	3.2	nt	nt	nt	nt	nt
CC(C)CC(C(=O)NC1CCCC1)N(Cc1cccs1)C(=O)c1snc(C(N)=O)c1N (stereo not drawn)	8.6	20.8*	11.1	6.2	-34.9	-16.1	9.1	7.1
Cc1ccc(C(=O)c2cc([N+](=O)[O-])ccc2N2CCOCC2)cc1	12.0	1.6	3.5	3.7	-10.8	8.6	nt	nt
CC(C)=C(NC(=O)c1ccccc1)C(=O)N1CCOCC1	-7.2	22.4*	-4.5	2.2	12.6	13.5	-2.3	-0.3
CCCCCCCn1c2c(c(=N)c3c1CCC3)CCCC2	-50.9	79.8*	2.9	nt	-60.5	-36.9	56.8*	42.5*
COn1c(=O)c(-c2cccs2)[n+]([O-])c2ccccc21	29.2	25.0*	11.9	10.1	-15.6	-16.0	10.0	7.9
CC(=O)Nc1cccc(-c2csc(Nc3cccc(O)c3)n2)c1	-111.7	nt	8.4	nt	nt	nt	nt	nt
COc1ccc(N(C)S(=O)(=O)c2cccc(C(=O)NCC3CCCCC3)c2)cc1	-31.6	25.8*	5.0	nt	-18.5	-19.5	20.9*	10.6
Cc1cccc(C)c1NC(=O)c1c(C)nn(-c2ccccc2)c1Cl	7.3	32.4*	5.5	2.3	-0.8	11.4	4.7	2.2
CCN(CCCNC(=O)c1cn(CC)c2ccc(S(=O)(=O)N(C)C)cc2c1=O)c1cccc(C)c1	1.9	35.2*	7.1	13.5	-17.7	-18.5	56.7*	72.2*
CC(C)OC(=O)CSc1nc(C(C)C)nc2ccccc12	47.6	10.1	15.4	nt	-25.4	-11.1	nt	nt
COCCCn1c(SCC(=O)Nc2cccc(C(F)(F)F)c2)nnc1-c1ccncc1	-29.6	nt	16.5	nt	nt	nt	nt	nt
CCCCNC(=O)c1onc(CSc2ccc(Cl)cc2)c1C(=O)O	7.8	21.1*	13.2	16.6	-34.0	-47.5	22.7*	12.3
OCCNCc1cc(Br)ccc1OCc1ccc(Cl)cc1	-11.2	23.6*	nt	12.1	-8.2	-5.0	7.6	13.2
CC1CCN(C(=O)Cn2nc3c4c5c(sc4ncn3c2=O)CC(C)CC5)CC1 (stereo not drawn)	-76.1	nt	nt	nt	nt	nt	nt	nt
CCC1(C)Cc2ccccc2-c2nc3n(c(=O)c21)CC(C(=O)O)S3 (stereo not drawn)	3.2	9.8	16.4	-0.3	4.5	2.4	nt	nt
